Results reported in publication PMC4586255 (DNA repair, 2010).
Residues, ends and D or L forms follow the SMILES beside them.

Key:
PCNA = PCNA (Homo sapiens, UniProt P12004); assay: Isothermal titration calorimetry of hEXO1 peptides with purified PCNA; type: binding; conditions: ITC, 30 °C, pH 7.5; 18 μM PCNA, 200 μM p22; no dilution effects in pure buffer
hEXO1 = conditions: hEXO1-hMLH1 interaction, ref [15], cited from earlier work
[1] = system: PCNA replication foci in NIH3T3 cells; type: cell-based, murine; conditions: for foci formation and co-localization with PCNA during S-phase: 24–48 h
Procedure, shortened: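 Murine NIH3T3 cells were kept in DMEM with 10% FBS and penicillin/streptomycin at 37 °C, 10% CO₂. Cells (2*10⁵ per glass-bottom dish) were seeded 24 h before ExGen500 co-transfection with 3 μg total plasmid (CFP-PCNA plus YFP fusion). Confocal imaging at 24–48 h. Co-transfected cells were counted and binned by pattern, e.g. "no foci" (diffuse CFP-PCNA, diffuse nuclear YFP).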

[2] = system: PCNA replication foci in HCT116 cells; assay: Co-localization with PCNA in replication foci in HCT116 cells; type: cell-based; conditions: HCT116 cell line (hMLH1 deficient); Fig. S5
[3] = NIH3T3 cells co-transfected with CFP-PCNA

Chain of PCNA (P12004 whole entry): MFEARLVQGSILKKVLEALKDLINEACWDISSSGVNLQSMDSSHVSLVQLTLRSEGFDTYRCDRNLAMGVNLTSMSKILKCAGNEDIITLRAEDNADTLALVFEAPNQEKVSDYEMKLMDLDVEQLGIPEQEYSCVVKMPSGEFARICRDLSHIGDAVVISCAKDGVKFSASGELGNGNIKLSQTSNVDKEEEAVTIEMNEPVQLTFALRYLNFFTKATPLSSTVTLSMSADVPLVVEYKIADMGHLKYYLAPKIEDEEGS

Q: For `CC[C@H](C)[C@H](NC(=O)[C@H](CCC(N)=O)NC(=O)[C@H](CC(C)C)NC(=O)CNC(=O)[C@@H]1CCCN1C(=O)[C@H](CCCCN)NC(=O)[C@@H](N)CC(N)=O)C(=O)N[C@@H](CCCCN)C(=O)N[C@@H](CC(C)C)C(=O)N[C@@H](CC(N)=O)C(=O)N[C@@H](CCC(=O)O)C(=O)N[C@@H](CC(C)C)C(=O)N[C@@H](Cc1c[nH]c2ccccc12)C(=O)N[C@@H](CCCCN)C(=O)N[C@@H](CC(N)=O)C(=O)N[C@@H](Cc1ccccc1)C(=O)NCC(=O)N[C@@H](Cc1ccccc1)C(=O)N[C@@H](CCCCN)C(=O)N[C@@H](CCCCN)C(=O)N[C@@H](CC(=O)O)C(=O)N[C@@H](CO)C(=O)O` [hEXO1 p22] (H-NKPGLQIKLNELWKNFGFKKDS-OH; N-terminus and C-terminus assumed), which “heat exchange of binding reaction with PCNA” value (PCNA) is on record?
A: Its value is “exothermic heat exchange”.

Q: What does the source list for hEXO1-hMLH1: hEXO1-hMLH1 complex?
A: exonuclease activity on heteroduplex substrate (hEXO1; heteroduplex substrate): inhibits exonuclease activity on a heteroduplex substrate; exonuclease activity on homoduplex substrate (hEXO1; homoduplex substrate): did not inhibit exonuclease activity on a homoduplex substrate

Q: With “hMSH6: fusion protein, CFP or YFP tagged MMR protein” as the compound, how does the “foci formation and co-localization with PCNA during S-phase” value [1, 3] read?
A: The value was “form PCNA co-localizing foci throughout S-phase”.

Q: What does the source list for human exonuclease 1 [YFP-hEXO1]?
A: Small foci (CFP-PCNA) ([1]; CFP channel (CFP-PCNA) in cells co-expressing the hEXO1 protein, early S-phase foci, 50 co-transfected cells): 28%; Large foci (CFP-PCNA) ([1]; CFP channel (CFP-PCNA) in cells co-expressing the hEXO1 protein, late S-phase foci, 50 co-transfected cells): 12%; Mid Foci (CFP-PCNA) ([1]; CFP channel (CFP-PCNA) in cells co-expressing the hEXO1 protein, mid S-phase foci, 50 co-transfected cells): 14%; cells showing diffuse nuclear staining [1, 3]: 40%; foci formation and co-localization with PCNA during S-phase [1, 3]: co-localize in discrete nuclear foci; sub-cellular localization ([1]; NIH3T3 cells, confocal imaging): only rarely observed in the cytoplasm; co-localization with PCNA in replication foci [2]: co-localize with PCNA in replication foci in the HCT116 cell line
